Laboratory results: ChEMBL document CHEMBL4152343, “Design, Synthesis, and Pharmacological Evaluation of Second-Generation Tetrahydroisoquinoline-Based CXCR4 Antagonists with Favorable ADME Properties” (J Med Chem, 2018)

Experiments:
[1] = Metabolic stability in human liver microsomes assessed as parent compound remaining after 10 mins by LC-MS/MS analysis; format: ADME, microsome; conditions: read-out: Stability
How it was run: (§1)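 Compound depletion measured by LC/MS/MS after 10 min at 37 °C in liver microsome preparations (CYP450 and other NADP-dependent enzymes). Values are % of compound remaining; duplicates in a single experiment.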

[2] = target: T1, C-X-C chemokine receptor type 4 (Homo sapiens, UniProt P61073); test: Antagonist activity at CXCR4 in human CCRF-CEM cells assessed as inhibition of SDF-1alpha-induced calcium release preincubated for 25 mins followed by SDF-1alpha stimulation and measured for 90 secs by calcium flux assay; format: functional, cell-based
T1 sequence (P61073 whole entry): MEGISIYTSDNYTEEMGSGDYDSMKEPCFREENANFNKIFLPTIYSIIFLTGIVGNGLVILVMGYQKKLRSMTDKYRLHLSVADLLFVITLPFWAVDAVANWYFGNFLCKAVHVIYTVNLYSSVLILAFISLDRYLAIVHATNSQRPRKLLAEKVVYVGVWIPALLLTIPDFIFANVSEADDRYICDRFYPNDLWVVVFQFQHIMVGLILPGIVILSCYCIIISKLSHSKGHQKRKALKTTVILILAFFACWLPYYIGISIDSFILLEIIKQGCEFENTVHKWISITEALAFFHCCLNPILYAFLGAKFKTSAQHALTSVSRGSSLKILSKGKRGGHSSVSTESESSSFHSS

[3] = Permeability of compound at pH 7.4 by PAMPA; format: ADME; conditions: read-out: permeability
How it was run: (§2)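 Compound from 10 mM DMSO stock diluted 1:100 to 100 µM (1% DMSO) in pH 7.4 or pH 5.5 donor buffer, then filtered. Lipid-coated filter membrane with pH 7.4 acceptor buffer; incubated 4 h at room temperature. UV plate reading gives Pc. Duplicates in two independent experiments unless noted.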

Cytochrome P450 2D6 = Cytochrome P450 2D6 (Homo sapiens, UniProt P10635); test: Inhibition of recombinant human CYP2D6 expressed in insect cells microsomes using AMMC as substrate preincubated for 30 mins followed by NADP addition and measured after 45 mins by fluorescence analysis; format: ADME
Sequence of Cytochrome P450 2D6 (P10635 whole entry): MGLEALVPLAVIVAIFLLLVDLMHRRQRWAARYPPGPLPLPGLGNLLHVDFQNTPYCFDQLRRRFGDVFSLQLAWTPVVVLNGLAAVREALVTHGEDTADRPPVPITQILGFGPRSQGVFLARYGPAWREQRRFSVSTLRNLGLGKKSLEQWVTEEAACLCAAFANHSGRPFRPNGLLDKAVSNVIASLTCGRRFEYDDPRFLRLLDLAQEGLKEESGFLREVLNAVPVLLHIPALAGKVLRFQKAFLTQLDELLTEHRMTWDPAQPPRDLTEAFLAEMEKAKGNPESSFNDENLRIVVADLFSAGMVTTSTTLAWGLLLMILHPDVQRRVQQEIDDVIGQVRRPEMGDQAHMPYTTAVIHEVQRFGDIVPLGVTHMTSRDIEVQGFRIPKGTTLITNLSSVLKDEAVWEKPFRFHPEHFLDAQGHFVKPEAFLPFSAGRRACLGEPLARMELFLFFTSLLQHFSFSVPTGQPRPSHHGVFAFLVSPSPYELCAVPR

[4] = Metabolic stability in mouse liver microsomes assessed as parent compound remaining after 10 mins by LC-MS/MS analysis; format: ADME, microsome; conditions: read-out: Stability; how it was run: as §1
[5] = target: Muscarinic acetylcholine receptor; test: Antagonist activity at mAChR in human CCRF-CEM cells assessed as inhibition of acetylcholine-induced calcium release preincubated for 25 mins followed by acetylcholine stimulation and measured for 90 secs by calcium flux assay; format: functional, cell-based
How it was run: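 Endogenous muscarinic receptors in CCRF-CEM cells (HBSS/HEPES/BSA buffer, 40,000 cells/well, dye-loaded 30 min at 37°C). Calcium flux recorded 90 s by FDSS. IC50 by 4-parameter logistic fit against an internal control compound; duplicate wells, single experiment.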

[6] = target: T1, C-X-C chemokine receptor type 4; test: Agonist activity at CXCR4 in human CCRF-CEM cells assessed as induction of calcium release incubated for 25 mins by calcium flux assay; format: functional, cell-based
How it was run: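 CCRF-CEM T lymphoblasts (endogenous CXCR4) in HBSS/20 mM HEPES/0.1% fatty-acid-free BSA, 40,000 cells/well, dye-loaded 30 min at 37°C, then 15 min at room temperature. Compounds added at final 25,000–0.423 nM (0.5% DMSO) and calcium flux read by FDSS for 90 s.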

Cytochrome P450 3A4 = Cytochrome P450 3A4 (Homo sapiens, UniProt P08684); test: Inhibition of human CYP3A4; format: ADME
Sequence of Cytochrome P450 3A4 (P08684 whole entry): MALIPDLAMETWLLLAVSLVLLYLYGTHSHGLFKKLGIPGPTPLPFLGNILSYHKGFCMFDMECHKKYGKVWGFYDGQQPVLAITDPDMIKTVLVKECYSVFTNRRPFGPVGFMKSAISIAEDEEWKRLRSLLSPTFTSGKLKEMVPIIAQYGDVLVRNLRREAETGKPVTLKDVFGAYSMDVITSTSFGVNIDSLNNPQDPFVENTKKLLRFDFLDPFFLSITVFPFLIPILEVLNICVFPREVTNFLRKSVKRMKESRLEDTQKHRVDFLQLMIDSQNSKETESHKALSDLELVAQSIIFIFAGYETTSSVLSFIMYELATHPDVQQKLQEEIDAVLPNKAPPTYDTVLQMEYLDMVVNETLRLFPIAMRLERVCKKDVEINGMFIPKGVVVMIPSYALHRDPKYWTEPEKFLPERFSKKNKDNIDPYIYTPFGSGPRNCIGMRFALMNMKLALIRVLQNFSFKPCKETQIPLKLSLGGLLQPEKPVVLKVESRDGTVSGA

Homo sapiens = species on record: Homo sapiens; test: Selectivity index, ratio of IC50 for antagonist activity at mAChR in human CCRF-CEM cells to IC50 for antagonist activity at CXCR4 in human CCRF-CEM cells; format: cell-based
[7] = Permeability of compound at pH 5.5 by PAMPA; format: ADME; conditions: read-out: permeability; how it was run: as §2
[8] = target: Voltage-gated inwardly rectifying potassium channel KCNH2 (Homo sapiens, UniProt Q12809); test: Displacement of [3H]astemizole from human ERG expressed in HEK cell membranes
Sequence of Voltage-gated inwardly rectifying potassium channel KCNH2 (Q12809 whole entry): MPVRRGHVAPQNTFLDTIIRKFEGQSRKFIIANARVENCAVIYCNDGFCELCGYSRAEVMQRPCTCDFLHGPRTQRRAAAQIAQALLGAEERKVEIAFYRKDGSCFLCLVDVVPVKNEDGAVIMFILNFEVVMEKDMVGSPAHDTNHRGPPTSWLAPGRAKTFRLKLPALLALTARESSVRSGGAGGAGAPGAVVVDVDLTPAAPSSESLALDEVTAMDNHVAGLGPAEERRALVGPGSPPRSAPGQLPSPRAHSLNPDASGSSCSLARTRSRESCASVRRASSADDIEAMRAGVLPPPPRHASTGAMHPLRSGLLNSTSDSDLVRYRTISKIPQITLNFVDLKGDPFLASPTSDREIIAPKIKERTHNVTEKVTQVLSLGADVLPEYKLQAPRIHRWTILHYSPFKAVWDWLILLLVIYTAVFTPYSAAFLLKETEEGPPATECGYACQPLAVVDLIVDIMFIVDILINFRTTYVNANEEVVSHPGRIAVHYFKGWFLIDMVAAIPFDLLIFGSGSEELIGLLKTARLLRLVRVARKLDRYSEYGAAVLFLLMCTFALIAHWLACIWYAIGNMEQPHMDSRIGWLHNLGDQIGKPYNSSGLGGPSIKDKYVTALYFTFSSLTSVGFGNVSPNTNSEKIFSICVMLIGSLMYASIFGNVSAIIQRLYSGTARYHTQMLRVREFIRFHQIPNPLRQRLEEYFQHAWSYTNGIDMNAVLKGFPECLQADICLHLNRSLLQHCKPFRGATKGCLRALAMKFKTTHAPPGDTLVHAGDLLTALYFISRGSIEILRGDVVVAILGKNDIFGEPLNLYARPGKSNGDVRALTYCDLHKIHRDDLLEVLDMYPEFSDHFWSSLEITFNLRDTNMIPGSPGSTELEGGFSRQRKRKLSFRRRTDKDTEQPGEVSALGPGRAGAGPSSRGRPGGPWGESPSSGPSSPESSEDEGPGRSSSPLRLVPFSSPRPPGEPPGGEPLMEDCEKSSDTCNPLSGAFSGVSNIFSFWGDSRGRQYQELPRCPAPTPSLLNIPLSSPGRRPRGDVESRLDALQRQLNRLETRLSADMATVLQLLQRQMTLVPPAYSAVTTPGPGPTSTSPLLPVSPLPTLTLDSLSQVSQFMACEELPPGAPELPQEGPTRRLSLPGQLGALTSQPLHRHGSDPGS
How it was run: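 Binding assay measuring [3H]astemizole displacement in HEK membranes overexpressing hKv11.1.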

[9] = target: Voltage-gated L-type calcium channel (Homo sapiens, UniProt Q13936+Q13698+Q01668+O60840); test: Antagonist activity at L-type calcium channel (unknown origin); format: protein assay

Q: For CN(C[C@H]1Cc2c(cccc2N2CCN3CCC[C@@H]3C2)CN1)[C@H]1CCCc2cccnc21, which remaining at 10 min [1] is on record?
A: 52.2%

Q: And the IC50 [2]?
A: 0.00359 µM

Q: And the Papp [3]?
A: 74 ×10⁻⁶ cm/s

Q: What about the IC50 (Cytochrome P450 2D6) of the same compound?
A: > 20 µM

Q: And the remaining at 10 min [4]?
A: 36.7%

Q: And the IC50 [5]?
A: 26.1 µM

Q: What about the EC50 [6] of the same compound?
A: > 30 µM

Q: What about the IC50 (Cytochrome P450 3A4) of the same compound?
A: > 20 µM

Q: What about the Ratio IC50 (Homo sapiens) of the same compound?
A: > 5000

Q: For CN(C[C@H]1Cc2c(cccc2N2CCN(c3ccccn3)CC2)CN1)[C@H]1CCCc2cccnc21, which remaining at 10 min [1] is on record?
A: 27.4%

Q: What about the IC50 [2] of the same compound?
A: 0.0179 µM

Q: What about the IC50 (Cytochrome P450 2D6) of the same compound?
A: 2.52 µM

Q: What about the remaining at 10 min [4] of the same compound?
A: 46.1%

Q: And the IC50 [5]?
A: 1.98 µM

Q: And the EC50 [6]?
A: > 30 µM

Q: What about the IC50 (Cytochrome P450 3A4) of the same compound?
A: 3.16 µM

Q: And the Papp [7]?
A: 12.9 ×10⁻⁶ cm/s

Q: With CN(C[C@H]1Cc2c(cccc2N2CCNCC2)CN1)[C@H]1CCCc2cccnc21 as the compound, how does the remaining at 10 min [1] read?
A: 99.7%

Q: What about the IC50 [2] of the same compound?
A: 0.00608 µM

Q: What about the IC50 [8] of the same compound?
A: 20.3 µM

Q: And the IC50 (Cytochrome P450 2D6)?
A: > 20 µM

Q: What about the remaining at 10 min [4] of the same compound?
A: 19.9%

Q: What about the IC50 [5] of the same compound?
A: 7.18 µM

Q: What about the EC50 [6] of the same compound?
A: > 30 µM

Q: What about the IC50 [9] of the same compound?
A: > 80 µM

Q: What about the IC50 (Cytochrome P450 3A4) of the same compound?
A: > 20 µM
